{"source": "ChEMBL document CHEMBL4619740", "about": "“Chalcones bearing a 3,4,5-trimethoxyphenyl motif are capable of selectively inhibiting oncogenic K-Ras signaling” (Bioorg Med Chem Lett, 2020)", "key": {"GTPase KRas": {"molecular_target": "GTPase KRas (Homo sapiens, UniProt P01116, G12V)", "sequence (P01116 whole entry G12V)": "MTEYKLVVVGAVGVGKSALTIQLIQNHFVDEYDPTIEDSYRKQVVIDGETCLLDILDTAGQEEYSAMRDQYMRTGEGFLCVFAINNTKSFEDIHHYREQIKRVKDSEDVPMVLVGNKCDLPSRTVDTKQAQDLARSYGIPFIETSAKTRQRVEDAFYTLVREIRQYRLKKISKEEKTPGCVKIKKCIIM", "test": "Inhibition of GFP-tagged KRAS G12V mutant (unknown origin) expressed in MDCK cells cotransfected with mCherry-CAXX assessed as increase in KRAS G12V-plasma membrane dissociation incubated for 48 hrs by quantitative confocal microscopic method", "format": "cell-based", "procedure,_shortened": "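MDCK cells stably co-expressing mGFP-K-RasG12V and mCherry-CAAX (endomembrane marker) treated with a range of compound concentrations for 48h. Cells fixed in 4% paraformaldehyde, imaged by confocal microscopy. PM dissociation scored as the fraction of mCherry-CAAX co-localized with GFP-K-RasG12V (Manders coefficient). IC50 estimated from dose-response plots from three independent experiments.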"}, "[1]": {"tested_on": "GTPase HRas (Homo sapiens), P01112 [G12V]", "sequence (P01112 whole entry G12V)": "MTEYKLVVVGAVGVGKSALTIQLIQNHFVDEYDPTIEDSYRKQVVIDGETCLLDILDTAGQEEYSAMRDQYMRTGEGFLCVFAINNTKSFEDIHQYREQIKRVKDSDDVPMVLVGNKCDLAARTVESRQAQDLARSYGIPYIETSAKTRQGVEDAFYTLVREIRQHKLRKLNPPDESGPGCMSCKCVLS", "test": "Inhibition of GFP-tagged HRAS G12V mutant (unknown origin) expressed in MDCK cells cotransfected with mCherry-CAXX assessed as effect on HRAS G12V-plasma membrane dissociation incubated for 48 hrs by quantitative confocal microscopic method", "format": "cell-based", "procedure,_shortened": "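MDCK cells stably co-expressing mGFP-RasG12V (K- or H-) and mCherry-CAAX endomembrane marker treated with a range of concentrations for 48 h, fixed in 4% paraformaldehyde, imaged by quantitative confocal microscopy. Fraction of mCherry-CAAX co-localized with GFP-Ras by Manders coefficient; IC50 for PM dissociation estimated from dose-response plots of three independent experiments.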"}, "[2]": {"tested_on": "GTPase KRas (Homo sapiens), P01116 [G12V]", "sequence (P01116 whole entry G12V)": "as the sequence (P01116 whole entry G12V) above", "test": "Inhibition of GFP-tagged KRAS G12V mutant (unknown origin) expressed in MDCK cells assessed as reduction in Akt phosphorylation level incubated for 48 hrs by Western blot analysis", "format": "cell-based", "procedure,_shortened": "(§1)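 MDCK cells stably expressing GFP-tagged K-RasG12V or H-RasG12V treated 48 h; lysates immunoblotted with anti-ppERK or anti-pAkt (S473) antibodies, total ERK and Akt as loading controls. Quantified as means ± S.E.M. of three independent experiments versus DMSO-treated cells; one-way ANOVA.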"}, "[3]": {"tested_on": "GTPase KRas (Homo sapiens), P01116 [G12V]", "test": "Inhibition of GFP-tagged KRAS G12V mutant (unknown origin) expressed in MDCK cells assessed as reduction in ERK phosphorylation level incubated for 48 hrs by Western blot analysis", "format": "cell-based", "procedure,_shortened": "as §1"}, "[4]": {"tested_on": "GTPase HRas (Homo sapiens), P01112 [G12V]", "test": "Inhibition of GFP-tagged HRAS G12V mutant (unknown origin) expressed in MDCK cells assessed as reduction in Akt phosphorylation level incubated for 48 hrs by Western blot analysis", "format": "cell-based", "procedure,_shortened": "as §1"}, "[5]": {"tested_on": "GTPase HRas (Homo sapiens), P01112 [G12V]", "test": "Inhibition of GFP-tagged HRAS G12V mutant (unknown origin) expressed in MDCK cells assessed as reduction in ERK phosphorylation level incubated for 48 hrs by Western blot analysis", "format": "cell-based", "procedure,_shortened": "as §1"}, "[6]": {"molecular_target": "GTPase KRas (Homo sapiens) (UniProt P01116)", "sequence (P01116 whole entry, looked up)": "as the sequence (P01116 whole entry G12V) above, with V12G counted along it", "test": "Inhibition of KRAS in human NCI-H358 cells assessed as MARCK phosphorylation level at 1 uM incubated for 48 hrs by Western blot analysis (reference value: 1.00 +/- 0.39)", "format": "cell-based"}, "[7]": {"molecular_target": "GTPase KRas (Homo sapiens) (UniProt P01116)", "test": "Inhibition of KRAS in human NCI-H358 cells assessed as MARCK phosphorylation level at 5 uM incubated for 48 hrs by Western blot analysis (reference value: 1.00 +/- 0.39)", "format": "cell-based"}, "[8]": {"molecular_target": "GTPase KRas (Homo sapiens) (UniProt P01116)", "test": "Inhibition of KRAS in human NCI-H358 cells assessed as MARCK phosphorylation level at 10 uM incubated for 48 hrs by Western blot analysis (reference value: 1.00 +/- 0.39)", "format": "cell-based"}, "[9]": {"molecular_target": "GTPase KRas (Homo sapiens) (UniProt P01116)", "test": "Inhibition of KRAS in human NCI-H358 cells assessed as MARCK phosphorylation level at 25 uM incubated for 48 hrs by Western blot analysis (reference value: 1.00 +/- 0.39)", "format": "cell-based"}, "[10]": {"tested_on": "GTPase KRas (Homo sapiens), P01116 [G12V]", "test": "Inhibition of GFP-tagged KRAS G12V mutant (unknown origin) expressed in MDCK cells assessed as MARCK phosphorylation level at 1 uM incubated for 48 hrs by Western blot analysis (reference value: 1.00 +/- 0.13)", "format": "cell-based"}, "[11]": {"tested_on": "GTPase KRas (Homo sapiens), P01116 [G12V]", "test": "Inhibition of GFP-tagged KRAS G12V mutant (unknown origin) expressed in MDCK cells assessed as MARCK phosphorylation level at 5 uM incubated for 48 hrs by Western blot analysis (reference value: 1.00 +/- 0.13)", "format": "cell-based"}, "[12]": {"tested_on": "GTPase KRas (Homo sapiens), P01116 [G12V]", "test": "Inhibition of GFP-tagged KRAS G12V mutant (unknown origin) expressed in MDCK cells assessed as MARCK phosphorylation level at 10 uM incubated for 48 hrs by Western blot analysis (reference value: 1.00 +/- 0.13)", "format": "cell-based"}, "[13]": {"tested_on": "GTPase KRas (Homo sapiens), P01116 [G12V]", "test": "Inhibition of GFP-tagged KRAS G12V mutant (unknown origin) expressed in MDCK cells assessed as MARCK phosphorylation level at 25 uM incubated for 48 hrs by Western blot analysis (reference value: 1.00 +/- 0.13)", "format": "cell-based"}, "[14]": {"tested_on": "GTPase KRas (Homo sapiens), P01116 [G12V,S181A]", "sequence (P01116 1-164 with tags or gaps G12V,S181A)": "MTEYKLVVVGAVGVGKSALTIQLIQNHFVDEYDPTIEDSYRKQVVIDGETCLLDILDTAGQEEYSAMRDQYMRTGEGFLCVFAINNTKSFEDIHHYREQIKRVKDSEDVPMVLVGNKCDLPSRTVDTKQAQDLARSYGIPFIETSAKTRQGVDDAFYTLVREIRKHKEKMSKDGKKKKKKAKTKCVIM", "test": "Inhibition of GFP-tagged KRAS G12V/S181A mutant (unknown origin) expressed in MDCK cells cotransfected with mCherry-CAXX assessed as reduction in KRAS G12V-plasma membrane dissociation incubated for 48 hrs by quantitative confocal microscopic method", "format": "cell-based"}, "[15]": {"molecular_target": "GTPase KRas (Homo sapiens) (UniProt P01116)", "test": "Inhibition of KRAS in human NCI-H358 cells assessed as increase in MARCK phosphorylation level incubated for 48 hrs by Western blot analysis"}, "[16]": {"tested_on": "GTPase KRas (Homo sapiens), P01116 [G12V]", "test": "Inhibition of GFP-tagged KRAS G12V mutant (unknown origin) expressed in MDCK cells assessed as increase in MARCK phosphorylation level incubated for 48 hrs by Western blot analysis"}}, "note": "Calls of active or inactive are those of the source. No cut-off for these calls is given here.", "data": [{"smiles": "COc1ccc(C(=O)/C=C/c2cc(OC)c(OC)c(OC)c2)cc1", "values": [{"measurement": "IC50", "setting": "GTPase KRas", "value": 8.29, "unit": "µM"}]}, {"smiles": "COc1cc(/C=C/C(=O)c2ccc(Br)cc2)cc(OC)c1OC", "values": [{"measurement": "IC50", "setting": "GTPase KRas", "value": 24.6, "unit": "µM"}]}, {"smiles": "COc1cc(C(=O)/C=C/c2c(F)cccc2F)cc(OC)c1OC", "values": [{"measurement": "IC50", "setting": "GTPase KRas", "value": 7.49, "unit": "µM"}]}, {"smiles": "COc1cc(/C=C/C(=O)c2ccc(N(C)C)cc2)cc(OC)c1OC", "values": [{"measurement": "IC50", "setting": "GTPase KRas", "value": 7.42, "unit": "µM"}, {"measurement": "inhibition", "setting": "[1]", "value": "inactive"}]}, {"smiles": "COc1cc(/C=C/C(=O)c2ccc(N)cc2)cc(OC)c1OC", "values": [{"measurement": "IC50", "setting": "GTPase KRas", "value": 9.17, "unit": "µM"}]}, {"smiles": "COc1cc(C(=O)/C=C/c2ccc([N+](=O)[O-])cc2)cc(OC)c1OC", "values": [{"measurement": "IC50", "setting": "GTPase KRas", "value": 8.2, "unit": "µM"}]}, {"smiles": "COc1cc(/C=C/C(=O)c2ccc(F)cc2)cc(OC)c1OC", "values": [{"measurement": "IC50", "setting": "GTPase KRas", "value": 15.9, "unit": "µM"}]}, {"smiles": "COc1cc(/C=C/C(=O)c2ccc([N+](=O)[O-])cc2)cc(OC)c1OC", "values": [{"measurement": "IC50", "setting": "GTPase KRas", "value": 7.01, "unit": "µM"}, {"measurement": "inhibition", "setting": "[1]", "value": "inactive"}, {"measurement": "inhibition", "setting": "[2]", "value": "Active"}, {"measurement": "inhibition", "setting": "[3]", "value": "Active"}, {"measurement": "inhibition", "setting": "[4]", "value": "inactive"}, {"measurement": "inhibition", "setting": "[5]", "value": "inactive"}, {"measurement": "fold change (FC)", "setting": "[6]", "value": 1.89}, {"measurement": "fold change (FC)", "setting": "[7]", "value": 1.92}, {"measurement": "fold change (FC)", "setting": "[8]", "value": 2.57}, {"measurement": "fold change (FC)", "setting": "[9]", "value": 2.65}, {"measurement": "fold change (FC)", "setting": "[10]", "value": 1.31}, {"measurement": "fold change (FC)", "setting": "[11]", "value": 1.76}, {"measurement": "fold change (FC)", "setting": "[12]", "value": 2.85}, {"measurement": "fold change (FC)", "setting": "[13]", "value": 2.8}, {"measurement": "inhibition", "setting": "[14]", "value": "inactive"}, {"measurement": "inhibition", "setting": "[15]", "value": "Dose-dependent effect"}, {"measurement": "inhibition", "setting": "[16]", "value": "Dose-dependent effect"}]}, {"smiles": "COc1cc(/C=C/C(=O)c2ccccn2)cc(OC)c1OC", "values": [{"measurement": "IC50", "setting": "GTPase KRas", "value": 53, "unit": "µM"}]}, {"smiles": "COc1cc(/C=C/C(=O)c2c(F)cccc2F)cc(OC)c1OC", "values": [{"measurement": "IC50", "setting": "GTPase KRas", "value": 8.2, "unit": "µM"}]}]}
